The source of these data is ChEMBL document CHEMBL3259614, “Design, synthesis, and structure-activity relationship studies of novel fused heterocycles-linked triazoles with good activity and water solubility” (J Med Chem, 2014).

Molecules are shown by their SMILES. In brackets after ≈: the same amount, converted by molar mass.

The first experiment concerns Candida albicans. As to the kind of experiment: Antimicrobial activity against Candida albicans SC5314 after 24 hrs by serial dilution method. It counts as functional. The conditions noted are these: SC5314, 24 h. In a few lines:
(§1)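 Broth serial dilution MIC in 96-well plates following NCCLS/CLSI methods. Compounds were dissolved in DMSO and serially diluted in growth medium, with incubation at 35 °C. […] C. parapsilosis 22019 served as the quality-control strain in each assay.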
Turning to `C[C@@H](N1CCn2cc(-c3ccc(F)cc3F)nc2C1)[C@](O)(Cn1cncn1)c1ccc(F)cc1F`, it took 0.125 µg/mL (≈ 0.257 µM) to inhibit growth (MIC).
On the same count and under the same terms, the same measure for `Cc1ccc(-c2cn3c(n2)CN([C@H](C)[C@](O)(Cn2cncn2)c2ccc(F)cc2F)CC3)cc1`: 0.0625 µg/mL (≈ 0.135 µM); for `COc1cccc(-c2cn3c(n2)CN([C@H](C)[C@](O)(Cn2cncn2)c2ccc(F)cc2F)CC3)c1`: 0.0625 µg/mL (≈ 0.13 µM); for `C[C@@H](N1CCn2cc(-c3cccc(F)c3)nc2C1)[C@](O)(Cn1cncn1)c1ccc(F)cc1F`: 0.125 µg/mL (≈ 0.267 µM).
Same read-out and setting: the same measure for `C[C@@H](N1CCn2cc(-c3cccc(C(F)(F)F)c3)nc2C1)[C@](O)(Cn1cncn1)c1ccc(F)cc1F`: 0.125 µg/mL (≈ 0.241 µM).
Same read-out and setting: the same measure for `C[C@@H](N1CCn2ncnc2C1)[C@](O)(Cn1cncn1)c1ccc(F)cc1F`: 0.25 µg/mL (≈ 0.666 µM).
For the molecule `C[C@@H](N1CCn2nc(C(F)(F)F)nc2C1)[C@](O)(Cn1cncn1)c1ccc(F)cc1F`, 0.25 µg/mL (≈ 0.564 µM) was the least that counted as inhibitory (MIC).

The next experiment deals with Candida albicans. Put plainly: Antimicrobial activity against Candida albicans Y0109 after 24 hrs by serial dilution method. The conditions noted are these: Y0109, 24 h. In kind it is functional. In a few lines:
as §1
With `C[C@@H](N1CCn2cc(-c3ccc(F)cc3F)nc2C1)[C@](O)(Cn1cncn1)c1ccc(F)cc1F`, inhibition of growth (MIC) required 0.125 µg/mL (≈ 0.257 µM).
On the same count and under the same terms, the same measure for `Cc1ccc(-c2cn3c(n2)CN([C@H](C)[C@](O)(Cn2cncn2)c2ccc(F)cc2F)CC3)cc1`: 0.0625 µg/mL (≈ 0.135 µM); for `COc1cccc(-c2cn3c(n2)CN([C@H](C)[C@](O)(Cn2cncn2)c2ccc(F)cc2F)CC3)c1`: 0.0625 µg/mL (≈ 0.13 µM); for `C[C@@H](N1CCn2cc(-c3cccc(F)c3)nc2C1)[C@](O)(Cn1cncn1)c1ccc(F)cc1F`: 0.25 µg/mL (≈ 0.534 µM).
On the same count and under the same terms, as for `C[C@@H](N1CCn2cc(-c3cccc(C(F)(F)F)c3)nc2C1)[C@](O)(Cn1cncn1)c1ccc(F)cc1F`, the figure is 0.5 µg/mL (≈ 0.964 µM); as for `C[C@@H](N1CCn2ncnc2C1)[C@](O)(Cn1cncn1)c1ccc(F)cc1F`, 0.25 µg/mL (≈ 0.666 µM).
On the same count and under the same terms, as for `C[C@@H](N1CCn2nc(C(F)(F)F)nc2C1)[C@](O)(Cn1cncn1)c1ccc(F)cc1F`, the figure is 0.5 µg/mL (≈ 1.13 µM).

A further experiment deals with Candida parapsilosis. Put plainly: Antimicrobial activity against Candida parapsilosis 22019 after 24 hrs by serial dilution method. It counts as functional. The following applies: Lodderomyces parapsilosis, 22019, 24 h. In a few lines:
as §1
On to `C[C@@H](N1CCn2cc(-c3ccc(F)cc3F)nc2C1)[C@](O)(Cn1cncn1)c1ccc(F)cc1F`, for which the lowest concentration to inhibit growth (MIC) was 0.125 µg/mL (≈ 0.257 µM).
On the same count and under the same terms, the same measure for `Cc1ccc(-c2cn3c(n2)CN([C@H](C)[C@](O)(Cn2cncn2)c2ccc(F)cc2F)CC3)cc1`: 0.125 µg/mL (≈ 0.269 µM); for `COc1cccc(-c2cn3c(n2)CN([C@H](C)[C@](O)(Cn2cncn2)c2ccc(F)cc2F)CC3)c1`: 0.125 µg/mL (≈ 0.26 µM).
`C[C@@H](N1CCn2cc(-c3cccc(F)c3)nc2C1)[C@](O)(Cn1cncn1)c1ccc(F)cc1F` displayed a minimal inhibitory concentration (MIC) of 0.125 µg/mL (≈ 0.267 µM).
Same read-out and setting: the same measure for `C[C@@H](N1CCn2cc(-c3cccc(C(F)(F)F)c3)nc2C1)[C@](O)(Cn1cncn1)c1ccc(F)cc1F`: 0.125 µg/mL (≈ 0.241 µM); for `C[C@@H](N1CCn2ncnc2C1)[C@](O)(Cn1cncn1)c1ccc(F)cc1F`: 0.25 µg/mL (≈ 0.666 µM); for `C[C@@H](N1CCn2nc(C(F)(F)F)nc2C1)[C@](O)(Cn1cncn1)c1ccc(F)cc1F`: 0.5 µg/mL (≈ 1.13 µM).

The next experiment concerns Cryptococcus neoformans. As to the kind of experiment: Antimicrobial activity against Cryptococcus neoformans 32609 after 72 hrs by serial dilution method. In kind it is functional. The conditions noted are these: Cryptococcus neoformans, 32609, 72 h. In a few lines:
as §1
Turning to `C[C@@H](N1CCn2cc(-c3ccc(F)cc3F)nc2C1)[C@](O)(Cn1cncn1)c1ccc(F)cc1F`, inhibition of growth (MIC) required 0.125 µg/mL (≈ 0.257 µM).
Still for that read-out and setting: as for `Cc1ccc(-c2cn3c(n2)CN([C@H](C)[C@](O)(Cn2cncn2)c2ccc(F)cc2F)CC3)cc1`, the figure is 0.125 µg/mL (≈ 0.269 µM); as for `COc1cccc(-c2cn3c(n2)CN([C@H](C)[C@](O)(Cn2cncn2)c2ccc(F)cc2F)CC3)c1`, 0.0625 µg/mL (≈ 0.13 µM).
Still for that read-out and setting: the same measure for `C[C@@H](N1CCn2cc(-c3cccc(F)c3)nc2C1)[C@](O)(Cn1cncn1)c1ccc(F)cc1F`: 0.25 µg/mL (≈ 0.534 µM).
`C[C@@H](N1CCn2cc(-c3cccc(C(F)(F)F)c3)nc2C1)[C@](O)(Cn1cncn1)c1ccc(F)cc1F`: inhibition of growth (MIC) required 0.25 µg/mL (≈ 0.482 µM).
`C[C@@H](N1CCn2ncnc2C1)[C@](O)(Cn1cncn1)c1ccc(F)cc1F` gave an MIC of 0.5 µg/mL (≈ 1.33 µM). Compared with the last molecule, the MIC is about 2-fold higher.
The same measure, in the same setting: the same measure for `C[C@@H](N1CCn2nc(C(F)(F)F)nc2C1)[C@](O)(Cn1cncn1)c1ccc(F)cc1F`: 0.5 µg/mL (≈ 1.13 µM).

In the next experiment the test system is Nakaseomyces glabratus. Put plainly: Antimicrobial activity against Candida glabrata 537 after 24 hrs by serial dilution method. In kind it is functional. The conditions noted are these: Nakaseomyces glabratus, 537, 24 h. The method, boiled down:
as §1
Molecule `C[C@@H](N1CCn2cc(-c3ccc(F)cc3F)nc2C1)[C@](O)(Cn1cncn1)c1ccc(F)cc1F` returned an MIC of 0.125 µg/mL (≈ 0.257 µM).
The same measure, in the same setting: as for `Cc1ccc(-c2cn3c(n2)CN([C@H](C)[C@](O)(Cn2cncn2)c2ccc(F)cc2F)CC3)cc1`, the figure is 0.125 µg/mL (≈ 0.269 µM); as for `COc1cccc(-c2cn3c(n2)CN([C@H](C)[C@](O)(Cn2cncn2)c2ccc(F)cc2F)CC3)c1`, 0.125 µg/mL (≈ 0.26 µM).
The same measure, in the same setting: the same measure for `C[C@@H](N1CCn2cc(-c3cccc(F)c3)nc2C1)[C@](O)(Cn1cncn1)c1ccc(F)cc1F`: 0.25 µg/mL (≈ 0.534 µM); for `C[C@@H](N1CCn2cc(-c3cccc(C(F)(F)F)c3)nc2C1)[C@](O)(Cn1cncn1)c1ccc(F)cc1F`: 0.25 µg/mL (≈ 0.482 µM).
The same measure, in the same setting: as for `C[C@@H](N1CCn2ncnc2C1)[C@](O)(Cn1cncn1)c1ccc(F)cc1F`, the figure is 0.5 µg/mL (≈ 1.33 µM); as for `C[C@@H](N1CCn2nc(C(F)(F)F)nc2C1)[C@](O)(Cn1cncn1)c1ccc(F)cc1F`, 1 µg/mL (≈ 2.26 µM).

Another experiment deals with Aspergillus fumigatus. Put plainly: Antimicrobial activity against Aspergillus fumigatus 7544 after 48 hrs by serial dilution method. It counts as functional. The following applies: Aspergillus fumigatus, 7544, 48 h. The method, boiled down:
as §1
As for `C[C@@H](N1CCn2cc(-c3ccc(F)cc3F)nc2C1)[C@](O)(Cn1cncn1)c1ccc(F)cc1F`, the lowest concentration to inhibit growth (MIC) was 32 µg/mL (≈ 65.8 µM).
As to `Cc1ccc(-c2cn3c(n2)CN([C@H](C)[C@](O)(Cn2cncn2)c2ccc(F)cc2F)CC3)cc1`, the MIC came out at 32 µg/mL (≈ 68.9 µM).
On the same count and under the same terms, the same measure for `COc1cccc(-c2cn3c(n2)CN([C@H](C)[C@](O)(Cn2cncn2)c2ccc(F)cc2F)CC3)c1`: 32 µg/mL (≈ 66.6 µM); for `C[C@@H](N1CCn2cc(-c3cccc(F)c3)nc2C1)[C@](O)(Cn1cncn1)c1ccc(F)cc1F`: 64 µg/mL (≈ 137 µM); for `C[C@@H](N1CCn2cc(-c3cccc(C(F)(F)F)c3)nc2C1)[C@](O)(Cn1cncn1)c1ccc(F)cc1F`: 64 µg/mL (≈ 123 µM).
In turn, `C[C@@H](N1CCn2ncnc2C1)[C@](O)(Cn1cncn1)c1ccc(F)cc1F` had an MIC of 16 µg/mL (≈ 42.6 µM).
Same read-out and setting: the same measure for `C[C@@H](N1CCn2nc(C(F)(F)F)nc2C1)[C@](O)(Cn1cncn1)c1ccc(F)cc1F`: 32 µg/mL (≈ 72.2 µM).

The term MIC denotes the least concentration at which growth counts as inhibited. Read a low MIC as inhibition by little substance.
